Test results reported in ChEMBL document CHEMBL4145466, “Design, synthesis, and biological evaluation of novel combretastatin A-4 thio derivatives as microtubule targeting agents” (Eur J Med Chem, 2018).
Active and inactive are the calls of the source. No cut-off for these calls is given here.

Assays:
MCF7 [1] = assay: Cell cycle arrest in human MCF7 cells assessed as accumulation of cells at G2/M phase at 0.1 to 1 uM after 24 hrs by propidium iodide staining-based FACS analysis; assay type: functional
Method in brief: (§1)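 Cells were seeded at 5 × 10^5 per well in DMEM with 10% FBS and left overnight, then exposed to 0.1, 0.5 or 1 µM for 24 h. DMSO served as the negative control and 50 nM camptothecin as the positive control. Cells were trypsinized, fixed in 70% ethanol for 30 min at 4 °C, stained with 50 µg/mL PI plus 100 µg/mL RNase A for 30 min in the dark, and analysed by flow cytometry. Results are mean ± SD of three experiments, compared by ANOVA with Dunnett's test.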

A-431 [2] = assay: Cytotoxicity against human A431 cells after 48 hrs by MTT assay; assay type: functional, cell-based; settings: A-431, 48 h
Method in brief: (§2)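 Cells in DMEM with 10% FBS were plated at 2 × 10^4 per well and left overnight, then treated for 48 h at 0.6–20 µM (six concentrations) from 10 mM DMSO stocks. MTT was added for 2 h, and formazan was dissolved in DMSO and read at 570 nm. Viability was expressed as % of control, with IC50 taken from dose-response curves. Results are mean ± SD of three independent experiments.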

HeLa [3] = assay: Cytotoxicity against human HeLa cells after 48 hrs by MTT assay; assay type: functional, cell-based; method in brief: as §2
MCF7 [4] = assay: Cytotoxicity against human MCF7 cells after 48 hrs by MTT assay; assay type: functional, cell-based; settings: MCF7, 48 h; method in brief: as §2
MDA-MB-231 [5] = assay: Cytotoxicity against human MDA-MB-231 cells after 48 hrs by MTT assay; assay type: functional, cell-based; settings: MDA-MB-231, 48 h; method in brief: as §2
A549 = assay: Cytotoxicity against human A549 cells after 48 hrs by MTT assay; assay type: functional, cell-based; settings: A549, 48 h
SK-OV-3 [6] = assay: Cytotoxicity against human SKOV3 cells after 48 hrs by MTT assay; assay type: functional, cell-based; settings: SK-OV-3, 48 h; method in brief: as §2
HaCaT [7] = assay: Cytotoxicity against human HaCaT cells after 48 hrs by MTT assay; assay type: cell-based; method in brief: as §2
[8] = Cytotoxicity against human CCD39Lu cells after 48 hrs by MTT assay; assay type: cell-based; method in brief: as §2
[9] = Inhibition of porcine tubulin polymerization after 1 hr by spectrophotometric analysis; set-up: species or system Sus scrofa
Method in brief: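 Polymerization was started by shifting from 4 °C to 37 °C, and absorbance was followed at 37 °C for 60 min. The vehicle served as control.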

SK-OV-3 [10] = assay: Cell cycle arrest in human SKOV3 cells assessed as accumulation of cells at G2/M phase at 0.1 to 1 uM after 24 hrs by propidium iodide staining-based FACS analysis; assay type: functional; method in brief: as §1
A-431 [11] = assay: Cell cycle arrest in human A431 cells assessed as accumulation of cells at G2/M phase at 0.1 to 1 uM after 24 hrs by propidium iodide staining-based FACS analysis; assay type: functional; method in brief: as §1
HaCaT [12] = assay: Cell cycle arrest in human HaCaT cells assessed as accumulation of cells at G2/M phase at 0.1 to 1 uM after 24 hrs by propidium iodide staining-based FACS analysis; method in brief: as §1
MDA-MB-231 [13] = assay: Cell cycle arrest in human MDA-MB-231 cells assessed as accumulation of cells at G2/M phase at 0.1 to 1 uM after 24 hrs by propidium iodide staining-based FACS analysis; assay type: functional; method in brief: as §1
Tubulin [14] = assay: Inhibition of tubulin polymerization in human HaCaT cells assessed as micronuclei formation at 1 uM after 24 hrs by ELISA; assay type: cell-based
Tubulin [15] = assay: Inhibition of tubulin polymerization in human HaCaT cells assessed as micronuclei formation at 1 uM after 24 hrs by Hoechst 33258/FITC staining-based […]; assay type: cell-based
Method in brief: (§3)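 Cells seeded at 12.5 × 10^4 per well and exposed to 1 µM compound for 24 h. Nuclei were stained with Hoechst 33258 (10 µg/mL, 30 min, 37 °C), then fixed in 4% formaldehyde/PBS (15 min, RT). Cells were permeabilized with 1% Triton X-100, blocked with 2% BSA/PBS for 1 h, and incubated with anti-α-tubulin-FITC (1:50) overnight at 4 °C. Imaged by fluorescence microscopy.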

HaCaT [16] = assay: Induction of apoptosis in human HaCaT cells after 24 hrs by FITC Annexin V/propidium iodide staining-based FACScan flow cytometric analysis; assay type: cell-based
Method in brief: (§4)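 After 24 h of compound exposure, 1 × 10^6 cells were labelled with annexin V-FITC and PI for 15 min at 25 °C in the dark. They were read on a FACScan with 488 nm excitation, detecting FITC at 525 nm and PI at 620 nm. Results are mean ± SD of three independent experiments, with Dunnett's test against control.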

MCF7 [17] = assay: Induction of apoptosis in human MCF7 cells after 24 hrs by FITC Annexin V/propidium iodide staining-based FACScan flow cytometric analysis; assay type: functional, cell-based; method in brief: as §4
MDA-MB-231 [18] = assay: Induction of apoptosis in human MDA-MB-231 cells after 24 hrs by FITC Annexin V/propidium iodide staining-based FACScan flow cytometric analysis; assay type: functional, cell-based; method in brief: as §4
HeLa [19] = assay: Induction of apoptosis in human HeLa cells after 24 hrs by FITC Annexin V/propidium iodide staining-based FACScan flow cytometric analysis; assay type: functional, cell-based; method in brief: as §4
SK-OV-3 [20] = assay: Induction of apoptosis in human SKOV3 cells after 24 hrs by FITC Annexin V/propidium iodide staining-based FACScan flow cytometric analysis; assay type: functional, cell-based; method in brief: as §4
A-431 [21] = assay: Induction of apoptosis in human A431 cells after 24 hrs by FITC Annexin V/propidium iodide staining-based FACScan flow cytometric analysis; assay type: functional, cell-based; method in brief: as §4
A-431 [22] = assay: Induction of apoptosis in human A431 cells assessed as increase in histone-associated DNA fragments in mononucleosomes at 0.1 uM after 24 hrs by ELISA; assay type: functional, cell-based
Method in brief: (§5)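 Cells (2 × 10^4) were incubated for 24 h at 0.1, 0.5 or 1 µM, lysed and centrifuged. Supernatants went onto a streptavidin plate with anti-histone-biotin and anti-DNA-peroxidase for 2 h, followed by ABTS for 30 min and a reading at 405 nm. Nucleosome content was expressed as an enrichment factor, as mean ± SD of three experiments.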

HaCaT [23] = assay: Induction of apoptosis in human HaCaT cells assessed as increase in histone-associated DNA fragments in mononucleosomes at 0.1 uM after 24 hrs by ELISA; assay type: cell-based
Method in brief: (§6)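 HaCaT cells (2 × 10^4), grown in DMEM with 10% FBS, penicillin/streptomycin and 2 mM L-glutamine, exposed to compound (DMSO stock) for 24 h. Cells lysed, supernatant taken after centrifugation and incubated 2 h on a streptavidin-coated plate with anti-histone-biotin and anti-DNA-peroxidase. ABTS added for 30 min, A405 read. Output is enrichment factor vs control, mean ± SD of three independent experiments.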

HeLa [24] = assay: Induction of apoptosis in human HeLa cells assessed as increase in histone-associated DNA fragments in mononucleosomes at 0.1 uM after 24 hrs by ELISA; assay type: functional, cell-based; method in brief: as §5
MCF7 [25] = assay: Induction of apoptosis in human MCF7 cells assessed as increase in histone-associated DNA fragments in mononucleosomes at 0.1 uM after 24 hrs by ELISA; assay type: functional, cell-based; method in brief: as §5
MDA-MB-231 [26] = assay: Induction of apoptosis in human MDA-MB-231 cells assessed as increase in histone-associated DNA fragments in mononucleosomes at 0.1 uM after 24 hrs by ELISA; assay type: functional, cell-based; method in brief: as §5
SK-OV-3 [27] = assay: Induction of apoptosis in human SKOV3 cells assessed as increase in histone-associated DNA fragments in mononucleosomes at 0.1 uM after 24 hrs by ELISA; assay type: functional, cell-based; method in brief: as §5
A-431 [28] = assay: Induction of apoptosis in human A431 cells assessed as increase in histone-associated DNA fragments in oligonucleosomes at 0.1 uM after 24 hrs by ELISA; assay type: functional, cell-based; method in brief: as §5
HaCaT [29] = assay: Induction of apoptosis in human HaCaT cells assessed as increase in histone-associated DNA fragments in oligonucleosomes at 0.1 uM after 24 hrs by ELISA; assay type: cell-based; method in brief: as §6
HeLa [30] = assay: Induction of apoptosis in human HeLa cells assessed as increase in histone-associated DNA fragments in oligonucleosomes at 0.1 uM after 24 hrs by ELISA; assay type: functional, cell-based; method in brief: as §5
MCF7 [31] = assay: Induction of apoptosis in human MCF7 cells assessed as increase in histone-associated DNA fragments in oligonucleosomes at 0.1 uM after 24 hrs by ELISA; assay type: functional, cell-based; method in brief: as §5
MDA-MB-231 [32] = assay: Induction of apoptosis in human MDA-MB-231 cells assessed as increase in histone-associated DNA fragments in oligonucleosomes at 0.1 uM after 24 hrs by ELISA; assay type: functional, cell-based; method in brief: as §5
SK-OV-3 [33] = assay: Induction of apoptosis in human SKOV3 cells assessed as increase in histone-associated DNA fragments in oligonucleosomes at 0.1 uM after 24 hrs by ELISA; assay type: functional, cell-based; method in brief: as §5
Tubulin [34] = assay: Inhibition of tubulin polymerization in human HaCaT cells assessed as perturbation in cytoskeleton structure at 1 uM after 24 hrs by ELISA; assay type: cell-based
Tubulin [35] = assay: Inhibition of tubulin polymerization in human HaCaT cells assessed as perturbation in cytoskeleton structure at 1 uM after 24 hrs by Hoechst 33258/FITC staining-based […]; assay type: cell-based; method in brief: as §3

## COc1ccc(/C=C\c2cc(OC)c(OC)c(OC)c2)cc1O [COMBRETASTATIN A4]
MCF7 [1]
  Activity: Active
A-431 [2]
  IC50: 250 nM
HeLa [3]
  IC50: 110 nM
MCF7 [4]
  IC50: 170 nM
MDA-MB-231 [5]
  IC50: 560 nM
A549
  IC50: > 20000 nM
SK-OV-3 [6]
  IC50: 380 nM
HaCaT [7]
  IC50: 190 nM
[8]
  IC50: 9 nM
[9]
  IC50: 2720 nM
SK-OV-3 [10]
  Activity: Active
A-431 [11]
  Activity: Active
HaCaT [12]
  Activity: Toxic
MDA-MB-231 [13]
  Activity: Active
Tubulin [14]
  inhibition (INH): Active
Tubulin [15]
  inhibition (INH): Active
HaCaT [16]
  Activity: Dose-dependent effect
MCF7 [17]
  Activity: Dose-dependent effect
MDA-MB-231 [18]
  Activity: Dose-dependent effect
HeLa [19]
  Activity: Dose-dependent effect
SK-OV-3 [20]
  Activity: Dose-dependent effect
A-431 [21]
  Activity: Dose-dependent effect
A-431 [22]
  Activity: Active
HaCaT [23]
  Activity: Toxic
HeLa [24]
  Activity: Active
MCF7 [25]
  Activity: Active
MDA-MB-231 [26]
  Activity: Active
SK-OV-3 [27]
  Activity: Active
A-431 [28]
  Activity: Active
HaCaT [29]
  Activity: Toxic
HeLa [30]
  Activity: Active
MCF7 [31]
  Activity: Active
MDA-MB-231 [32]
  Activity: Active
SK-OV-3 [33]
  Activity: Active
Tubulin [34]
  inhibition (INH): Active
Tubulin [35]
  inhibition (INH): Active
